Most compounds without a hit are left out; they make up all but 3.5% or so of the library.
PRMT1 inh: PRMT1 methyltransferase inhibitors, primary screen, biochemical, fluorescence polarization | Protein arginine N-methyltransferase 1 (Homo sapiens), Q99873 | recombinant PRMT1, activity-based probe fluorescence polarization | inhibition, % at 2.79 µM | 370,000 tested, 1.3% active;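 active means inhibition above about 21% made by adding two undisclosed values, limit read from the data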
SIAE primary: human SIAE inhibitors, primary screen, biochemical, fluorescence polarization, FP-Rh probe, 1536-well HTS. Sialate O-acetylesterase (Homo sapiens), Q9HAT2. SIAE FP-Rh probe binding. inhibition, % at 9.66 µM. 370,000 tested, 0.69% active. AID 1053197, 2014;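 active means inhibition above a cutoff: mean of compounds within the control limits plus 3 SD of those, cut at about 17% in these data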;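 further: 0% = plate median of compound wells and 100% = probe without SIAE protein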
rCAG RNA binder: binders of r(CAG) RNA repeats, primary screen, biochemical, fluorescence; r(CAG) RNA repeat, TO-PRO-1 dye displacement fluorescence; AID 651821, 2012; inhibition, % at 3 µM; 370,000 tested, 1.3% active;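 active means inhibition above the plate cutoff, the mean of all test compounds on that plate plus 3 SD, cut at about 35% in these data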;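 further: 0% = DMSO alone and 100% = 100 µM mitoxantrone as full dye displacement; higher means more dye released from RNA so lower well fluorescence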
mABHD4 FP: ABHD4 inhibitors, primary screen, biochemical, fluorescence polarization, mouse. purified mABHD4, FP-Rh probe fluorescence polarization. inhibition, % at 8.92 µM. 370,000 tested, 0.54% active. AID 720543, 2013;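 active means inhibition exceeding the mean over every tested compound plus 3 SD, cut at about 30% in these data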;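 further: 0% = plate median of compound wells and 100% = S159A mutant with DMSO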
Target sequence (Q8VD66 whole entry, looked up): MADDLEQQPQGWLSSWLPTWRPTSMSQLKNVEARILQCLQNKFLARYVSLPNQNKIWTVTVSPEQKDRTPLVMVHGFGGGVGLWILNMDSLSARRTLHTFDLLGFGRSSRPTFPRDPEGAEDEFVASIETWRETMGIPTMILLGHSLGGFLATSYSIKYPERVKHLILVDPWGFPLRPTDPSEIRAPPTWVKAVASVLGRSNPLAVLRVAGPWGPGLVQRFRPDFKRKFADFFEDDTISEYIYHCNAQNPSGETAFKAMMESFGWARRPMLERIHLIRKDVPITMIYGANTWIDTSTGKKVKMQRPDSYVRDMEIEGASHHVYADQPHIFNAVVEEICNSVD
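Assay system: mABHD4 protein; medium: HEPES pH 7.0, NaCl, Pluronic buffer; dosing: 8.92 µM, single dose; schedule: 45 min + 60 min at 25 °C; signal: FP readout, ex 525 nm / em 598 nm; read-out: normalized percent inhibition of probe labeling; repeats: single replicate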
HTRA1 inh: HTRA1 serine protease inhibitors, primary screen, biochemical, fluorescence polarization, HTS. Q92743. recombinant HTRA1, FP-rhodamine activity-based probe. inhibition, % at 5.96 µM. 340,000 tested, 0.5% active. AID 504803, 2011; in the data active means inhibition above about 36%;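 further: 0% = enzyme with DMSO and 100% = wells lacking enzyme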
TCR CD3 inh: inhibitors of human TCR-CD3 interaction, primary screen, biochemical, fluorescence, TAMRA-labeled TCR probe | T-cell receptor (TCR) | inhibition, % at 9.4 µM | 360,000 tested, 0.37% active | AID 651800, 2012;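 further: recombinant mutant TCR 2C K166C tagged with TAMRA read by polarization; 0% = receptor in buffer alone and 100% = receptor with positive control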
BSA probe FL: compounds interfering with TAMRA-BSA probe, counter-screen for TCR-CD3 interaction inhibitor project, biochemical, fluorescence, TAMRA-labeled BSA; shares compounds with TCR CD3 inh; TAMRA-labeled BSA probe fluorescence counterscreen; inhibition, % at 9.4 µM; 1,200 tested, 10% active; in the data active means inhibition above about 23%;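 further: 0% = buffer low control and 100% = reference high control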
TCR-CD3 conf: TCR-CD3 interaction inhibitors, retest, confirmation, biochemical, fluorescence, TAMRA-labeled TCR probe. shares compounds with TCR CD3 inh. 1,200 tested, 48% active. AID 652036, 2013. TAMRA-labeled TCR probe fluorescence binding assay. inhibition, % at 9.4 µM
rCAG bind conf: small molecules binding CAG repeat RNA – biochemical, fluorescence, confirmation | shares compounds with rCAG RNA binder | r(CAG) RNA repeat, TO-PRO-1 dye displacement fluorescence | inhibition, % at 3 µM | 4,300 tested, 70% active | AID 652065, 2013;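 active means inhibition above a per-plate cutoff, the mean inhibition of sample wells plus 3 SD, cut at about 35% in these data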;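 further: loss of TO-PRO-1 fluorescence as compound displaces dye from 1x1 AA loop RNA; 0% = DMSO only wells and 100% = 100 µM mitoxantrone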
DNA CAG counter: displacement of TO-PRO-1 from CAG DNA duplex, counter-screen for rCAG RNA repeat binder project, biochemical, fluorescence, TO-PRO-1 dye, d(CAG) DNA oligo; shares compounds with rCAG RNA binder; d(CAG) DNA oligo TO-PRO-1 dye displacement; inhibition, % at 3 µM; 4,300 tested, 94% active; AID 652068, 2013;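 active means inhibition above its plate's cutoff, the mean test-well inhibition plus 3 SD, cut at about 4.8% in these data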;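 further: 0% = DNA dye mix with DMSO and 100% = 100 µM mitoxantrone; hits displace the dye from DNA and so lower well fluorescence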
PRMT1 inh conf: PRMT1 methyltransferase inhibitors, confirmation, biochemical, fluorescence polarization, triplicate; recombinant His-PRMT1, activity-based probe fluorescence polarization; shares compounds with PRMT1 inh; AID 687036, 2013; inhibition, % at 2.79 µM; 3,300 tested, 42% active;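 active means mean inhibition across replicates above the hit cutoff derived for the earlier primary screen, cut at about 22% in these data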
mABHD4 conf: ABHD4 inhibitors, retest, confirmation, biochemical, fluorescence polarization, mouse; purified mABHD4, FP-Rh probe fluorescence polarization; 1,800 tested, 55% active; shares compounds with mABHD4 FP; inhibition, % at 8.92 µM;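 active means mean inhibition across replicates above the hit cutoff set in the primary screen, cut at about 30% in these data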;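 further: 0% = wild-type ABHD4 with DMSO and 100% = catalytically dead S159A mutant with DMSO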
SIAE inh conf: human SIAE inhibitors, retest, confirmation, biochemical, fluorescence polarization, FP-Rh probe, triplicate | shares compounds with SIAE primary | SIAE FP-Rh activity-based probe | inhibition, % at 9.66 µM | 2,300 tested, 13% active | AID 1117263, 2014;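 active means mean inhibition of the replicates above the hit cutoff set in the primary screen, cut at about 17% in these data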;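 further: 0% = SIAE with DMSO and probe and 100% = probe without SIAE; inhibitors lower polarization as more probe stays unbound to SIAE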
Starred values were filed as active, the others as inactive. Unless noted, no stated cut-off is given here; in the data, active means inhibition above about 19%; inactive means the rest.

What do the screens show for `Cc1ccc(OC(=O)N(C)C[C@@H]2OCc3ccccc3-c3c(n(C)c4ccccc34)C(=O)N([C@H](C)CO)C[C@H]2C)cc1`?
PRMT1 inh: 1; SIAE primary: -3; rCAG RNA binder: 8; mABHD4 FP: 2; TCR CD3 inh: 4

Results for O=[N+]([O-])c1ccc(N2CCCCCC2)c2nonc12 ?
PRMT1 inh: 89*; SIAE primary: -17; rCAG RNA binder: -375; mABHD4 FP: 23; HTRA1 inh: 15; TCR CD3 inh: 79*; BSA probe FL: 103*; TCR-CD3 conf: 87*; PRMT1 inh conf: 95*

How did O=[N+]([O-])c1ccc(NCc2ccccc2)c2nonc12 do in these assays?
PRMT1 inh: 168*; SIAE primary: 37*; rCAG RNA binder: inactive; mABHD4 FP: 53*; TCR CD3 inh: 66*; BSA probe FL: 99*; TCR-CD3 conf: 81*; PRMT1 inh conf: 159*; mABHD4 conf: 79*; SIAE inh conf: 29*

How did NC(Cc1ccccc1)c1nn[nH]n1 (stereo unspecified) do in these assays?
PRMT1 inh: -2; SIAE primary: -2; rCAG RNA binder: 4; mABHD4 FP: 3; HTRA1 inh: 2; TCR CD3 inh: 3

Results for O=C(N/N=C/c1c(O)n(Cc2ccco2)c(=O)[nH]c1=O)c1ccccc1O ?
PRMT1 inh: 9; SIAE primary: 2; rCAG RNA binder: 58*; mABHD4 FP: 31*; HTRA1 inh: 4; TCR CD3 inh: 41*; BSA probe FL: -14; TCR-CD3 conf: 40*; rCAG bind conf: 66*; DNA CAG counter: 27*; mABHD4 conf: 32*

How did Cc1cc(/C=C2/C(=O)NC(=O)N(Cc3ccco3)C2=O)c(C)n1-c1ccccc1O do in these assays?
PRMT1 inh: 9; SIAE primary: -18; rCAG RNA binder: 17; mABHD4 FP: -5; HTRA1 inh: -11; TCR CD3 inh: 7

What do the screens show for `O=C(O)c1cc(S(=O)(=O)N2CC3CC(C2)c2cccc(=O)n2C3)ccc1F` (stereo unspecified)?
PRMT1 inh: 1; SIAE primary: 1; rCAG RNA binder: 1; mABHD4 FP: -4; TCR CD3 inh: 3

Assay outcomes (PubChem)
